# Measured values of several laboratories.
# Lines come from different studies, so protocols differ.
# Organism: Cryptococcus neoformans
SMILES,test,system,setting,quantity,result
OC(Cn1cncn1)(Cn1cncn1)c1ccc(F)cc1F,"microbial growth, broth dilution",ATCC208821,24 h,MIC,8 µg/mL
"Cl.Oc1cccc2c1[nH]c1c(C3=CC4(O)CC/C=C\CCCCN5CCC3C3(CC6/C=C\CCCCN6C43)C5)nccc12 (single isomer, unassigned; (+))",microbial growth,ATCC90113,,IC50,2.69 µg/mL
CCCCCCCCCCCCCC(O)CC(O)CO (centres unmarked),"microbial growth, broth dilution",ATCC90113,,IC50,32.9 µg/mL
O=C(CCCCCC[P+](c1ccccc1)(c1ccccc1)c1ccccc1)Nc1ccc(O)c(O)c1.[Br-],"microbial growth, broth dilution",ATCC208821,24 h,MIC,> 32 µg/mL
C=CCCCCCCCCCCCC(O)CC(O)CO (centres unmarked),"microbial growth, broth dilution",ATCC90113,,IC50,> 200 µg/mL
C[C@@H]1[C@H](O)[C@@H](C)/C=C/C=C/C=C/C=C/C=C/C=C/C=C/[C@H](O[C@@H]2O[C@H](C)[C@@H](O)[C@H](N)[C@@H]2O)C[C@@H]2O[C@](O)(C[C@@H](O)C[C@@H](O)[C@H](O)CC[C@@H](O)C[C@@H](O)CC(=O)O[C@H]1C)C[C@H](O)[C@H]2C(=O)O,microbial growth,ATCC90113,,MIC,1.25 µg/mL
Cc1occc(=O)c1O,"microbial growth, broth dilution",,48 h,MIC,> 100 µM
C[C@@H]1[C@H](O)[C@@H](C)/C=C/C=C/C=C/C=C/C=C/C=C/C=C/[C@H](O[C@@H]2O[C@H](C)[C@@H](O)[C@H](N)[C@@H]2O)C[C@@H]2O[C@](O)(C[C@@H](O)C[C@@H](O)[C@H](O)CC[C@@H](O)C[C@@H](O)CC(=O)O[C@H]1C)C[C@H](O)[C@H]2C(=O)O,microbial killing,ATCC90113,,MFC,0.68 µM
O=C(CCCCCCCC[P+](c1ccccc1)(c1ccccc1)c1ccccc1)Nc1cc(O)c(O)c(O)c1.[Br-],"microbial growth, broth dilution",ATCC208821,24 h,MIC,8 µg/mL
C[C@@H]1[C@H](O)[C@@H](C)/C=C/C=C/C=C/C=C/C=C/C=C/C=C/[C@H](O[C@@H]2O[C@H](C)[C@@H](O)[C@H](N)[C@@H]2O)C[C@@H]2O[C@](O)(C[C@@H](O)C[C@@H](O)[C@H](O)CC[C@@H](O)C[C@@H](O)CC(=O)O[C@H]1C)C[C@H](O)[C@H]2C(=O)O,microbial growth,ATCC90113,,IC50,1.14 µg/mL
OCCN1CCN(CCCN2c3ccccc3Sc3ccc(Cl)cc32)CC1,"microbial growth, broth dilution",,,MIC,16 µg/mL
